# Reference: ChEMBL document CHEMBL1154719, “Click chemistry: studies on the synthesis of novel fluorous tagged triazol-4-yl substituted quinazoline derivatives and their biological evaluation--theoretical and experimental validation” (2010)
# What was measured:
# Assay type in all cases: functional
# Bacillus subtilis = assay: Antibacterial activity against Bacillus subtilis MTCC 441 by broth dilution method
# Outline: (§1)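 MIC by broth dilution in nutrient broth. Test bacteria were kept on nutrient agar slants and subcultured in Petri dishes before testing.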
# Staphylococcus aureus = assay: Antibacterial activity against Staphylococcus aureus MTCC 96 by broth dilution method; outline: as §1
# [1] = tested on: Staphylococcus epidermidis; assay: Antibacterial activity against Staphylococcus epidermidis MTCC 435 by broth dilution method; outline: as §1
# Escherichia coli = assay: Antibacterial activity against Escherichia coli MTCC 443 by broth dilution method; outline: as §1
# Pseudomonas aeruginosa = assay: Antibacterial activity against Pseudomonas aeruginosa MTCC 741 by broth dilution method; outline: as §1
# Candida albicans [2] = assay: Antifungal activity against Candida albicans MTCC 227 at 30 ug/ml after 48 hrs by agar cup diffusion method; details: MTCC 227, 48 h, read-out: DIZ
# Outline: (§2)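 Agar cup diffusion on autoclaved potato dextrose agar plates. Each plate was spread with 0.5 ml of a week-old culture, and test solutions at 30 and 100 per ml were added to cups. Plates were held at 28 °C for 48 h, and inhibition zone diameters were read in mm. Acetone served as the solvent control and amphotericin-B as the reference.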
# Candida albicans [3] = assay: Antifungal activity against Candida albicans MTCC 227 at 100 ug/ml after 48 hrs by agar cup diffusion method; details: MTCC 227, 48 h, read-out: DIZ; outline: as §2
# Rhizopus arrhizus [4] = assay: Antifungal activity against Rhizopus oryzae MTCC 262 at 100 ug/ml after 48 hrs by agar cup diffusion method; details: MTCC 262, 48 h, read-out: DIZ; outline: as §2
# Saccharomyces cerevisiae [5] = assay: Antifungal activity against Saccharomyces cerevisiae MTCC 36 at 100 ug/ml after 48 hrs by agar cup diffusion method; details: MTCC 36, 48 h, read-out: DIZ; outline: as §2
# Aspergillus niger [6] = assay: Antifungal activity against Aspergillus niger MTCC 1344 at 30 ug/ml after 48 hrs by agar cup diffusion method; details: MTCC 1344, 48 h, read-out: DIZ; outline: as §2
# Aspergillus niger [7] = assay: Antifungal activity against Aspergillus niger MTCC 1344 at 100 ug/ml after 48 hrs by agar cup diffusion method; details: MTCC 1344, 48 h, read-out: DIZ; outline: as §2
# Aspergillus flavus [8] = assay: Antifungal activity against Aspergillus flavus MTCC 277 at 100 ug/ml after 48 hrs by agar cup diffusion method; details: MTCC 277, 48 h, read-out: DIZ; outline: as §2
# Diutina rugosa [9] = assay: Antifungal activity against Candida rugosa NCIM 3462 at 100 ug/ml after 48 hrs by agar cup diffusion method; details: NCIM 3462, 48 h, read-out: DIZ; outline: as §2
# Saccharomyces cerevisiae [10] = assay: Antifungal activity against Saccharomyces cerevisiae MTCC 36 at 30 ug/ml after 48 hrs by agar cup diffusion method; details: MTCC 36, 48 h, read-out: DIZ; outline: as §2
# Rhizopus arrhizus [11] = assay: Antifungal activity against Rhizopus oryzae MTCC 262 at 30 ug/ml after 48 hrs by agar cup diffusion method; details: MTCC 262, 48 h, read-out: DIZ; outline: as §2
# Aspergillus flavus [12] = assay: Antifungal activity against Aspergillus flavus MTCC 277 at 30 ug/ml after 48 hrs by agar cup diffusion method; details: MTCC 277, 48 h, read-out: DIZ; outline: as §2
# Diutina rugosa [13] = assay: Antifungal activity against Candida rugosa NCIM 3462 at 30 ug/ml after 48 hrs by agar cup diffusion method; details: NCIM 3462, 48 h, read-out: DIZ; outline: as §2
# Candida albicans [14] = assay: Antifungal activity against Candida albicans MTCC 227 at 50 ug/ml after 48 hrs by agar cup diffusion method; details: MTCC 227, 48 h, read-out: DIZ
# Outline: (§3)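 Amphotericin-B reference at 50 per ml in the agar cup assay on potato dextrose agar. Plates were spread with 0.5 ml of a week-old fungal culture, incubated at 28 °C for 48 h, and inhibition zone diameter was read in mm. Acetone served as the negative control.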
# Saccharomyces cerevisiae [15] = assay: Antifungal activity against Saccharomyces cerevisiae MTCC 36 at 50 ug/ml after 48 hrs by agar cup diffusion method; details: MTCC 36, 48 h, read-out: DIZ; outline: as §3
# Rhizopus arrhizus [16] = assay: Antifungal activity against Rhizopus oryzae MTCC 262 at 50 ug/ml after 48 hrs by agar cup diffusion method; details: MTCC 262, 48 h, read-out: DIZ; outline: as §3
# Aspergillus flavus [17] = assay: Antifungal activity against Aspergillus flavus MTCC 277 at 50 ug/ml after 48 hrs by agar cup diffusion method; details: MTCC 277, 48 h, read-out: DIZ; outline: as §3
# Aspergillus niger [18] = assay: Antifungal activity against Aspergillus niger MTCC 1344 at 50 ug/ml after 48 hrs by agar cup diffusion method; details: MTCC 1344, 48 h, read-out: DIZ
# Outline: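 Agar cup diffusion on potato dextrose agar plates. 0.5 ml of a week-old A. niger culture spread over the solidified agar, then test solutions added to cups. Acetone served as negative control and amphotericin-B as positive control. Plates kept at 28 °C for 48 h. Read-out was inhibition zone diameter in mm.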
# Diutina rugosa [19] = assay: Antifungal activity against Candida rugosa NCIM 3462 at 50 ug/ml after 48 hrs by agar cup diffusion method; details: NCIM 3462, 48 h, read-out: DIZ; outline: as §3
SMILES,MIC (Bacillus subtilis),MIC (Staphylococcus aureus),MIC [1],MIC (Escherichia coli),MIC (Pseudomonas aeruginosa),zone of inhibition at 30 µg/mL (Candida albicans [2]),zone of inhibition at 100 µg/mL (Candida albicans [3]),zone of inhibition at 100 µg/mL (Rhizopus arrhizus [4]),zone of inhibition at 100 µg/mL (Saccharomyces cerevisiae [5]),zone of inhibition at 30 µg/mL (Aspergillus niger [6]),zone of inhibition at 100 µg/mL (Aspergillus niger [7]),zone of inhibition at 100 µg/mL (Aspergillus flavus [8]),zone of inhibition at 100 µg/mL (Diutina rugosa [9]),other results
O=c1c2ccccc2nc(C(F)(F)F)n1Cc1cn(CCC(F)(F)C(F)(F)C(F)(F)C(F)(F)C(F)(F)C(F)(F)C(F)(F)C(F)(F)F)nn1,75 µg/mL,75 µg/mL,75 µg/mL,75 µg/mL,75 µg/mL,7 mm,9 mm,–,9 mm,7 mm,9 mm,9 mm,–,–
C[C@@H]1[C@H](O)[C@@H](C)/C=C/C=C/C=C/C=C/C=C/C=C/C=C/[C@H](O[C@@H]2O[C@H](C)[C@@H](O)[C@H](N)[C@@H]2O)C[C@@H]2O[C@](O)(C[C@@H](O)C[C@@H](O)[C@H](O)CC[C@@H](O)C[C@@H](O)CC(=O)O[C@H]1C)C[C@H](O)[C@H]2C(=O)O [AMPHOTERICIN B],–,–,–,–,–,–,–,–,–,–,–,–,–,zone of inhibition at 50 µg/mL (Candida albicans [14]): 23.5 mm; zone of inhibition at 50 µg/mL (Saccharomyces cerevisiae [15]): 22 mm; zone of inhibition at 50 µg/mL (Rhizopus arrhizus [16]): 24 mm; zone of inhibition at 50 µg/mL (Aspergillus flavus [17]): 25 mm; zone of inhibition at 50 µg/mL (Aspergillus niger [18]): 25 mm; zone of inhibition at 50 µg/mL (Diutina rugosa [19]): 22 mm
CC1(C)S[C@@H]2[C@H](NC(=O)Cc3ccccc3)C(=O)N2[C@H]1C(=O)O [PENICILLIN G],1.53 µg/mL,6.25 µg/mL,3.12 µg/mL,6.25 µg/mL,12.5 µg/mL,–,–,–,–,–,–,–,–,–
CN[C@@H]1[C@H](O[C@H]2[C@H](O[C@H]3[C@H](O)[C@@H](O)[C@H](N=C(N)N)[C@@H](O)[C@@H]3N=C(N)N)O[C@@H](C)[C@]2(O)C=O)O[C@@H](CO)[C@H](O)[C@H]1O [STREPTOMYCIN],6.25 µg/mL,1.56 µg/mL,1.56 µg/mL,3.12 µg/mL,3.12 µg/mL,–,–,–,–,–,–,–,–,–

# The next lines start with results.
MIC (Bacillus subtilis),MIC (Staphylococcus aureus),MIC [1],MIC (Escherichia coli),MIC (Pseudomonas aeruginosa),SMILES,zone of inhibition at 30 µg/mL (Candida albicans [2]),zone of inhibition at 100 µg/mL (Candida albicans [3]),zone of inhibition at 100 µg/mL (Rhizopus arrhizus [4]),zone of inhibition at 100 µg/mL (Saccharomyces cerevisiae [5]),zone of inhibition at 30 µg/mL (Aspergillus niger [6]),zone of inhibition at 100 µg/mL (Aspergillus niger [7]),zone of inhibition at 100 µg/mL (Aspergillus flavus [8]),zone of inhibition at 100 µg/mL (Diutina rugosa [9]),other results
37.5 µg/mL,9.38 µg/mL,9.38 µg/mL,75 µg/mL,37.5 µg/mL,FC(F)(F)C(F)(F)C(F)(F)C(F)(F)C(F)(F)C(F)(F)C(F)(F)C(F)(F)CCn1nncc1COc1nc(-c2ccccc2)nc2ccccc12,8 mm,12 mm,12 mm,9 mm,8 mm,12 mm,9 mm,12 mm,–
150 µg/mL,75 µg/mL,75 µg/mL,15 µg/mL,75 µg/mL,O=c1c2ccccc2nc(-c2ccccc2)n1Cc1cn(CCC(F)(F)C(F)(F)C(F)(F)C(F)(F)C(F)(F)C(F)(F)C(F)(F)C(F)(F)F)nn1,–,9 mm,10 mm,9 mm,–,9 mm,9 mm,10 mm,–
37.5 µg/mL,37.5 µg/mL,37.5 µg/mL,75 µg/mL,37.5 µg/mL,C#CCn1c(-c2ccccc2)nc2ccccc2c1=O,7 mm,10 mm,12 mm,12 mm,7 mm,10 mm,12 mm,12 mm,zone of inhibition at 30 µg/mL (Saccharomyces cerevisiae [10]): 9 mm; zone of inhibition at 30 µg/mL (Rhizopus arrhizus [11]): 8 mm; zone of inhibition at 30 µg/mL (Aspergillus flavus [12]): 9 mm; zone of inhibition at 30 µg/mL (Diutina rugosa [13]): 8 mm
150 µg/mL,150 µg/mL,150 µg/mL,150 µg/mL,150 µg/mL,C#CCOc1nc(-c2ccccc2)nc2ccccc12,7 mm,10 mm,–,–,7 mm,10 mm,–,–,–
